Activity calls are given as the source filed them. No cut-off for these calls is given here.
How the values were obtained:
[1] = system: RPMI-8226; assay: Induction of apoptosis in human RPMI8226 cells at 5 uM after 24 hrs in presence of bortezomib by Annexin V/propidium iodide staining based flow cytometry; assay type: functional, cell-based
[2] = Half life in beagle dog hepatocytes at 10 uM by LC-MS/MS analysis; assay type: ADME, cell-based, Canis lupus familiaris, Hepatocyte
In short: (§1)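 Substrate depletion in cryopreserved hepatocytes (male SD rat, male beagle dog, human). Compound at 10 µM incubated at 37 °C for up to 4 h. Cell density approximately 0.5 × 10^6 hepatocytes/well for rat and dog, 0.24 × 10^6/well for human. Half-life and CLint derived from depletion; % remaining at 60 min also reported.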

[3] = system: RPMI-8226; assay: Cell cycle arrest in human RPMI8226 cells assessed as accumulation at sub-G1 phase at 5 uM after 24 hrs in presence of bortezomib by propidium iodide staining based flow cytometry (reference value: 12.25%); assay type: functional
[4] = system: U-266; assay: Induction of apoptosis in human U266 cells at 5 uM after 24 hrs by Annexin V/propidium iodide staining based flow cytometry; assay type: functional, cell-based
[5] = system: NCI-H929; assay: Induction of apoptosis in human NCI-H929 cells at 5 uM after 24 hrs in presence of bortezomib by Annexin V/propidium iodide staining based flow cytometry; assay type: functional, cell-based
[6] = Apparent permeability from basolateral to apical side in human Caco2 cells assessed as drug recovery at 10 uM after 2 hrs by LC-MS/MS analysis; assay type: ADME, cell-based; settings: Caco-2, read-out: Drug recovery
In short: (§2)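 Caco-2 cells seeded at 8.4 × 10^4 cells/cm2 on polycarbonate inserts for 21 days. For A→B, donor was apical (HBSS/MES pH 6.5, 10 µM compound) and receiver basolateral (HBSS/HEPES pH 7.4). For B→A, donor was basolateral (HBSS/HEPES pH 7.4, 10 µM) and receiver apical (HBSS/MES pH 6.5). Incubated at 37 °C for 2 h. Receiver sampled at 30, 60, 90 and 120 min, donor at 0 and 120 min.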

[7] = system: RPMI-8226; assay: Cell cycle arrest in human RPMI8226 cells assessed as accumulation at S phase at 5 uM after 24 hrs by propidium iodide staining based flow cytometry (reference value: 19.53%); assay type: functional
[8] = Stability in human hepatocytes assessed as parent compound remaining at 10 uM after 60 mins by LC-MS/MS analysis; assay type: ADME, cell-based, Hepatocyte; settings: read-out: Stability
In short: (§3)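 Cryopreserved hepatocytes (Sprague-Dawley rat, beagle dog, human) incubated with compound at 10 µM, 37 °C, for up to 4 h. About 0.5×10^6 cells/well for rat and dog, 0.24×10^6 for human.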

[9] = Half life in Sprague-Dawley rat hepatocytes at 10 uM by LC-MS/MS analysis; assay type: ADME, cell-based, Hepatocyte; in short: as §1
[10] = system: U-266; assay: Cell cycle arrest in human U266 cells assessed as accumulation at G0/G1 phase at 5 uM after 24 hrs in presence of bortezomib by propidium iodide staining based flow cytometry (reference value: 40.29%); assay type: functional
[11] = system: NCI-H929; assay: Cell cycle arrest in human NCI-H929 cells assessed as accumulation at G2/M phase at 5 uM after 24 hrs in presence of bortezomib by propidium iodide staining based flow cytometry (reference value: 31.63%); assay type: functional
[12] = system: U-266; assay: Cell cycle arrest in human U266 cells assessed as accumulation at G0/G1 phase at 5 uM after 24 hrs by propidium iodide staining based flow cytometry (reference value: 40.29%); assay type: functional
[13] = system: NCI-H929; assay: Cell cycle arrest in human NCI-H929 cells assessed as accumulation at G0/G1 phase at 5 uM after 24 hrs in presence of bortezomib by propidium iodide staining based flow cytometry (reference value: 49.39%); assay type: functional
[14] = system: Mus musculus; assay: Toxicity in nude mouse xenografted with human RPMI8226 cells assessed as change in body weight at 30 mg/kg, iv or ip administered for 5 days followed by 2 days off for 35 days cotreated with bortezomib; assay type: organism-based; settings: in vivo
In short: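 Male 8-week nude mice implanted sc with 1×10^7 RPMI 8226 cells, randomized at ~200 mm3 (n = 8). […] Vehicle: 0.5% EtOH/0.5% Cremophor in 5% dextran.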

[15] = system: U-266; assay: Induction of apoptosis in human U266 cells at 5 uM after 24 hrs in presence of bortezomib by Annexin V/propidium iodide staining based flow cytometry; assay type: functional, cell-based
[16] = system: U-266; assay: Cell cycle arrest in human U266 cells assessed as accumulation at sub-G1 phase at 5 uM after 24 hrs by propidium iodide staining based flow cytometry (reference value: 10.76%); assay type: functional
[17] = system: Mus musculus; assay: Toxicity in Balb/c mouse assessed as change in body weight at 50 to 200 mg/kg, ip administered once daily for 1 week measured for 1 week; assay type: organism-based; settings: in vivo, 168 h
In short: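 Male 8-week balb/c mice, ten per dose, given compound ip once daily for 7 days at 50, 100 or 200 mg/kg, then monitored one week. Body weight recorded over 14 days. MTD = highest dose with no drug-related moribund state or death and weight loss under 20%.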

[18] = Apparent permeability from basolateral to apical side in human Caco2 cells at 10 uM after 2 hrs by LC-MS/MS analysis; assay type: ADME, cell-based; settings: Caco-2; in short: as §2
[19] = system: U-266; assay: Cell cycle arrest in human U266 cells assessed as accumulation at G2/M phase at 5 uM after 24 hrs by propidium iodide staining based flow cytometry (reference value: 35.13%); assay type: functional
[20] = system: RPMI-8226; assay: Cell cycle arrest in human RPMI8226 cells assessed as accumulation at G2/M phase at 5 uM after 24 hrs in presence of bortezomib by propidium iodide staining based flow cytometry (reference value: 23.94%); assay type: functional
[21] = Half life in human hepatocytes at 10 uM by LC-MS/MS analysis; assay type: ADME, cell-based, Hepatocyte; in short: as §1
[22] = Apparent permeability from apical to basolateral side in human Caco2 cells at 10 uM after 2 hrs by LC-MS/MS analysis; assay type: ADME, cell-based; settings: Caco-2; in short: as §2
[23] = system: NCI-H929; assay: Cell cycle arrest in human NCI-H929 cells assessed as accumulation at S phase at 5 uM after 24 hrs by propidium iodide staining based flow cytometry (reference value: 13.5%); assay type: functional
[24] = Intrinsic clearance in human hepatocytes at 10 uM by LC-MS/MS analysis; assay type: ADME, cell-based, Hepatocyte; settings: read-out: CLH; in short: as §3
[25] = system: Salmonella typhimurium; assay: Mutagenicity in Salmonella typhimurium TA100 assessed as increase in number of revertant colonies at 3 to 3000 ug/plate in absence of S9 fraction by Ames test; assay type: toxicity; settings: salmonella enterica subsp. enterica serovar typhimurium
In short: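 Ames test, TA98 and TA100. Overnight broth cultures preincubated 20 min at 35-37 °C with compound (DMSO stock) plus Aroclor 1254-induced rat liver S9 mix or PBS, then plated in top agar with 0.05 mM histidine/biotin. Final 3-3000 µg/plate; revertants counted after 72 h at 37 °C. ≥3-fold over vehicle = mutagenic; ≤50% = cytotoxic.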

[26] = Intrinsic clearance in Sprague-Dawley rat hepatocytes at 10 uM by LC-MS/MS analysis; assay type: ADME, cell-based, Hepatocyte; settings: read-out: CLH; in short: as §3
[27] = system: RPMI-8226; assay: Antitumor activity against human RPMI8226 cells xenografted in nude mouse assessed as tumor growth inhibition at 30 mg/kg, iv or ip administered for 5 days followed by 2 days off for 35 days cotreated with bortezomib relative to control; assay type: functional; settings: read-out: TGI
In short: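 RPMI 8226 cells (1 × 10^7) implanted s.c. in eight-week-old male nude mice. At mean tumor volume 200 mm3, mice randomized into four groups (n = 8). Caliper measurement every 3–4 days, volume L×W²/2. %TGI computed from treated versus control volume changes relative to time 0.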

half-life at 10 µM [2]: 1.97 h | recovery at 2 h, 10 µM [6]: 69% | remaining at 1 h, 10 µM [8]: 86.4% | half-life at 10 µM [9]: 0.93 h | Papp B→A at 2 h, 10 µM [18]: 20.1 ×10⁻⁶ cm/s | half-life at 10 µM [21]: 4 h | Papp A→B at 2 h, 10 µM [22]: 24 ×10⁻⁶ cm/s | CLint scaled at 10 µM [24]: 32.5 mL/min/kg | CLint scaled at 10 µM [26]: 151 mL/min/kg
SMILES: O=C(NO)c1ccc(CNc2cccc3cccnc23)cc1
Activity [1]: Active | Activity [3]: 84.18% | Activity [4]: Active | Activity [5]: Active | Activity [7]: 15.19% | Activity [10]: 25.75% | Activity [11]: 1.73% | Activity [12]: 52.88% | Activity [13]: 15.77% | Activity [14]: Non-Toxic | Activity [15]: Active | Activity [16]: 17.82% | Activity [17]: Non-Toxic | Activity [19]: 23.3% | Activity [20]: 2.33% | Activity [23]: 8.55% | Activity [25]: Non-Toxic | inhibition in vivo at 30 mg/kg [27]: 86.2%

Reference: ChEMBL document CHEMBL4024792, “(N-Hydroxycarbonylbenylamino)quinolines as Selective Histone Deacetylase 6 Inhibitors Suppress Growth of Multiple Myeloma in Vitro and in Vivo” (J Med Chem, 2018)
